The source made the active and inactive calls. No cut-off for these calls is given here.
What was measured:
HepG2 [1] = experiment: Cell cycle arrest in human HepG2 cells assessed as accumulation at G0/G1 phase after 24 hrs by propidium iodide staining based flow cytometry; format: functional
Method in brief: (§1)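 Cells were exposed for 24 h to a range of concentrations (625 nM, 2.5 and 10 µM), with DMSO vehicle as control. They were then stained with propidium iodide and analysed by flow cytometry to obtain the percentages of cells in G0/G1, S and G2 phases.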

MDA-MB-231 [2] = experiment: Cytotoxicity against human MDA-MB-231 cells assessed as reduction in cell viability after 72 hrs by CCK8 assay; format: functional, cell-based; settings: MDA-MB-231, 72 h
4T1 [3] = experiment: Cytotoxicity against mouse 4T1 cells assessed as reduction in cell viability after 72 hrs by CCK8 assay; format: functional, cell-based; settings: 4T1, 72 h
HepG2 [4] = experiment: Cytotoxicity against human HepG2 cells assessed as reduction in cell viability after 72 hrs by CCK8 assay; format: functional, cell-based; settings: HepG2, 72 h
NCI-H460 [5] = experiment: Cell cycle arrest in human NCI-H460 cells assessed as accumulation at G0/G1 phase after 24 hrs by propidium iodide staining based flow cytometry; format: functional; method in brief: as §1
MDA-MB-468 = experiment: Cytotoxicity against human MDA-MB-468 cells assessed as reduction in cell viability after 72 hrs by CCK8 assay; format: functional, cell-based; settings: MDA-MB-468, 72 h
Hep 3B2 [6] = experiment: Cell cycle arrest in human Hep3B cells assessed as accumulation at G0/G1 phase after 24 hrs by propidium iodide staining based flow cytometry; format: functional; method in brief: as §1
NCI-H1299 = experiment: Cytotoxicity against human NCI-H1299 cells assessed as reduction in cell viability after 72 hrs by CCK8 assay; format: functional, cell-based; settings: NCI-H1299, 72 h
A549 [7] = experiment: Cytotoxicity against human A549 cells assessed as reduction in cell viability after 72 hrs by CCK8 assay; format: functional, cell-based; settings: A549, 72 h
MDA-MB-231 [8] = experiment: Cell cycle arrest in human MDA-MB-231 cells assessed as accumulation at G0/G1 phase after 24 hrs by propidium iodide staining based flow cytometry; format: functional; method in brief: as §1
4T1 [9] = experiment: Antitumor activity against mouse Fluc-labeled 4T1 cells implanted in Balb/c mouse assessed as tumor growth inhibition at 130 mg/kg, ip administered daily for 18 days measured after 8 to 25 days by bioluminescence assay relative to control; format: functional; settings: 4T1, ip, read-out: TGI
4T1 [10] = experiment: Antitumor activity against mouse Fluc-labeled 4T1 cells implanted in Balb/c mouse assessed as tumor growth inhibition at 130 mg/kg, po administered daily via gavage for 18 days by bioluminescence assay relative to control; format: functional; settings: 4T1, po, 432 h, read-out: TGI
Hep 3B2 [11] = experiment: Cytotoxicity against human Hep3B cells assessed as reduction in cell viability after 72 hrs by CCK8 assay
T47D [12] = experiment: Cytotoxicity against human T47D cells assessed as reduction in cell viability after 72 hrs by CCK8 assay; format: functional, cell-based
4T1 [13] = experiment: Antitumor activity against mouse Fluc-labeled 4T1 cells implanted in Balb/c mouse assessed as reduction in tumor weight at 130 mg/kg, ip administered daily for 18 days measured after 8 to 25 days; format: functional, organism-based
Method in brief: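 Luciferase (Fluc) reporter introduced into 4T1 cells by lentiviral transduction. Cells implanted orthotopically into mammary fat pads of female BALB/c mice aged 6–8 weeks. Once tumours averaged 100 mm3, dosing was daily by IP injection. Bioluminescence imaging was done at days 8 and 25 to reflect viable tumour cell number. Tumour weight was recorded at study end.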

NCI-H460 [14] = experiment: Cytotoxicity against human NCI-H460 cells assessed as reduction in cell viability after 72 hrs by CCK8 assay; format: functional, cell-based; settings: NCI-H460, 72 h
A549 [15] = experiment: Cell cycle arrest in human A549 cells assessed as accumulation at G0/G1 phase after 24 hrs by propidium iodide staining based flow cytometry; format: functional; method in brief: as §1
T47D [16] = experiment: Cell cycle arrest in human T47D cells assessed as accumulation at G0/G1 phase after 24 hrs by propidium iodide staining based flow cytometry; format: functional; method in brief: as §1

`CN(C)C(=O)c1cc2cnc(Nc3ccc(N4CCNCC4)cn3)nc2n1C1CCCC1` [RIBOCICLIB] was tested. Which Activity (HepG2 [1]) did it give?
The Activity was “Active”.

What about the IC50 (MDA-MB-231 [2]) of the same molecule?
Its IC50 is greater than 10 µM.

And the IC50 (4T1 [3])?
Its IC50 is greater than 10 µM.

What about the IC50 (HepG2 [4]) of the same molecule?
The IC50 was greater than 10 µM.

What about the Activity (NCI-H460 [5]) of the same molecule?
The Activity was “Active”.

And the IC50 (MDA-MB-468)?
Its IC50 is greater than 10 µM.

What about the Activity (Hep 3B2 [6]) of the same molecule?
The Activity was “Active”.

And the IC50 (NCI-H1299)?
The IC50 was 5.46 µM.

And the IC50 (A549 [7])?
The IC50 was greater than 10 µM.

What about the Activity (MDA-MB-231 [8]) of the same molecule?
Its Activity is “Active”.

What about the inhibition in vivo at 130 mg/kg (4T1 [9]) of the same molecule?
The inhibition in vivo at 130 mg/kg was 68.5%.

And the inhibition in vivo at 130 mg/kg (4T1 [10])?
Its inhibition in vivo at 130 mg/kg is 38.9%.

What about the IC50 (Hep 3B2 [11]) of the same molecule?
Its IC50 is greater than 10 µM.

What about the IC50 (T47D [12]) of the same molecule?
Its IC50 is 6.23 µM.

And the Activity (4T1 [13])?
The Activity was “Active”.

What about the IC50 (NCI-H460 [14]) of the same molecule?
Its IC50 is greater than 10 µM.

And the Activity (A549 [15])?
The Activity was “Active”.

And the Activity (T47D [16])?
The Activity was “Active”.

— ChEMBL document CHEMBL4020842, “Discovery of N1-(4-((7-Cyclopentyl-6-(dimethylcarbamoyl)-7 H-pyrrolo[2,3- d]pyrimidin-2-yl)amino)phenyl)- N8-hydroxyoctanediamide as a Novel Inhibitor Targeting Cyclin-dependent Kinase 4/9 (CDK4/9) and Histone Deacetlyase1 (HDAC1) against Malignant Cancer” (J Med Chem, 2018)
